# High-throughput results: PubChem, SRMLSC
# HCT116 bCat-KO = primary screen for growth suppressors in beta-catenin knockout HCT116 cells (colon tumor, human) | HCT116 beta-catenin knockout viability, CellTiter-Glo, 60 h; hits give low values | viability, % at 10 µM | 140,000 tested, 1.5% active | AID 818, 2007;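 active = viability at or under a set limit, the compound median less 4 SD, cut at about 6% in these data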;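 also: 0% = Hyamine 1622 control at 20 µM and 100% = untreated cell control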
# HUVEC prolif 384 = inhibitors of HUVEC proliferation, primary screen, cell-based, 384-well; CellTiter-Glo luminescence, 72 h; hits give low values; viability, % at 10 µM (by protocol); 86,000 tested, 1.1% active; AID 648, 2007;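 active = viability at or below 30%; inactive = viability above 30%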;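 also: 100% = median luminescence of DMSO-only cell control wells on each plate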
# H69AR inhibit = proliferation blockers of H69AR lung cancer cells, primary screen, cell-based, human, 86K library; H69AR lung tumor viability, ATP luminescence, 72 h; hits give low values; viability, % at 10 µM; 85,000 tested, 6% active;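 active = viability at or below 40%; inactive = viability above 40%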;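 also: multidrug resistant small cell line overexpressing MRP-1 efflux transporter; 100% = mean luminescence of untreated control wells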
# PTEN del growth = growth suppression of PTEN-null HCT116, primary screen, cell-based, CellTiter-Glo. HCT116 PTEN-null viability, 60 h; hits give low values. viability, % at 10 µM. 140,000 tested, 1.2% active. AID 827, 2007;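 active = viability at or below a set limit, 4 SD under the median of all tested compounds, cut at about 3.7% in these data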;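 also: PTEN knockout HCT116 line with beta catenin targeted HCT116 as companion control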
# Lung fibro prol = antiproliferative effect on LL 47 fibroblasts – human, LL 47 cells, CellTiter-Glo luminescence, primary screen; 85,000 tested, 1.1% active; viability, % at 10 µM; LL 47 human lung fibroblast viability, ATP luminescence; hits give low values;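 active = viability at or below 50% in the single dose screen; inactive = viability above 50%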;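 also: compound exposure lasted 72 h before the ATP readout; 100% = median luminescence of untreated cell-only wells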
#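 Test system: LL 47 human lung fibroblasts / Incubation: 72 h compound exposure at 37 °C after overnight plating / Technique: luminescent ATP detection, CellTiter-Glo / Compound dosing: 0.1% DMSO in all compound wells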
# Active calls of the source: *; · = no result given. Shown is part of a subset that was picked to be rich in hits.
SMILES,HCT116 bCat-KO,HUVEC prolif 384,H69AR inhibit,PTEN del growth,Lung fibro prol
Cc1cc(C)nc(Nc2n[nH]c(COc3cccc4ccccc34)n2)n1,79.9,74.1,38.2*,69.6,52.5
Cc1onc(-c2ccccc2)c1C(=O)N/N=C/c1cccc(O)c1,94.0,·,·,83.5,·
O=C(CSc1nnnn1-c1ccccc1)Nc1nsc(-c2ccc(Cl)cc2)n1,93.7,75.0,86.3,91.6,106.6
CCOc1ccc(C2=Nn3c(nnc3-c3ccccn3)SC2)cc1,82.9,95.2,29.9*,90.9,94.0
CCN(CC)S(=O)(=O)c1cccc(C(=O)Nc2cccc(C)c2)c1,32.7,92.2,24.9*,48.0,102.2
C/C(Cl)=C/Cn1c(N2CCCC2)nc2c1c(=O)n(C)c(=O)n2C,86.4,91.5,33.4*,91.0,86.0
C/C(=N\NC(=S)NCc1ccccc1)c1ccccc1,85.7,·,·,85.1,·
C=CCNc1nnc(SC2CC(=O)N(c3ccc(OCCC)cc3)C2=O)s1 (configuration not stated),86.2,98.0,1.9*,93.9,89.8
Cc1ccc(-n2c(C)nnc2SCC(=O)N2CCc3ccccc3C2)cc1,85.0,·,·,82.5,·
CCC(=O)OCCNc1cc(Sc2nccn2C)c2nonc2c1[N+](=O)[O-],1.6*,·,·,1.7*,·
COc1cccc(NC(=O)CN2CCN(c3ccc(F)cc3)CC2)c1,100.1,109.0,28.0*,90.0,95.4
COc1ccc(N2CCN(C(=O)c3ccc(OCC4CCCO4)cc3)CC2)cc1 (configuration not stated),108.4,101.8,98.6,89.0,105.1
Cc1cc(C(=O)N[C@H](c2ccccc2)[C@@]2(C)C[C@@H]2[C@@H](C)C(=O)Nc2ccc3ccccc3c2)n(C)n1,21.2,·,·,14.1,·
Cc1n[nH]c(C)c1S(=O)(=O)N(CC(=O)N1CCc2ccccc21)c1ccc(C(C)C)cc1,79.5,44.3,30.6*,73.8,63.0
Fc1ccc(-c2cc3nc(-c4ccccc4)cc(N4CCN(CCN5CCOCC5)CC4)n3n2)cc1,1.7*,31.8,25.6*,1.6*,56.7
Cc1ccc(S(=O)(=O)/N=C2/C=C(Sc3ncn[nH]3)C(=O)c3ccccc32)c(C)c1,1.9*,·,·,2.8*,·
COC(=O)N1[C@H](C)C=C[C@]1(Cc1ccccc1)C(=O)O,103.5,·,·,90.4,·
CCOC(=O)C1=C(c2ccccc2)OC(N)=C(C#N)C1c1cccs1 (configuration not stated),91.7,·,·,96.4,·
COc1ccc(NC(=O)C(Sc2nnc(-c3ccncc3)n2-c2ccccc2C)c2ccccc2)cc1Cl (configuration not stated),60.9,·,·,61.0,·
Cc1nnc(NC(=O)c2c(-c3ccccc3)noc2C)s1,86.6,100.6,108.5,91.3,105.3
COc1ccc(N=c2oc3cc(O)ccc3cc2C(=O)NCC2CCCO2)cc1 (configuration not stated),95.6,79.6,79.2,99.6,111.1
COc1ccc(NC(=O)c2n[nH]c(=O)c3ccccc23)cc1S(=O)(=O)N1CCCCC1,84.4,·,·,83.8,·
CN1C2CCC1/C(=C\c1ccccc1)C(=O)/C2=C\c1ccccc1,8.1,·,·,8.3,·
COCCNC(=O)CSc1nc2cc(OC)c(OC)cc2c(=O)n1Cc1ccco1,94.0,89.6,93.2,87.6,96.3
CCNc1ccc(S(=O)(=O)N(C)C)cc1NCC(=O)Nc1ccc(F)c(Cl)c1,67.9,·,·,60.2,·
SMILES,HCT116 bCat-KO,HUVEC prolif 384,H69AR inhibit,PTEN del growth,Lung fibro prol
Cc1cc(NC(=O)c2ccc3c(c2)C(=O)N(C)C3=O)no1,102.9,94.2,91.1,108.4,103.5
CC(=O)Oc1ccc2c(C)cc(=O)oc2c1,95.3,103.9,96.3,99.3,109.5
COC(=O)C1=C(C)N(Cc2ccco2)C(=O)N[C@@H]1c1cccc(C(F)(F)F)c1,0.7*,·,·,0.7*,·
N#C/C(=C\Nc1ccc2c(c1)OCCO2)c1nc2ccccc2[nH]1,79.7,73.7,19.3*,76.8,103.5
CCN(CC)S(=O)(=O)c1cccc(C(=O)Nc2ccc(C#N)cc2)c1,16.7,86.3,80.2,19.1,·
CCOC(=O)C(Oc1ccc(=O)n(-c2ccccc2)n1)C(C)=O (configuration not stated),99.7,94.6,96.0,103.2,98.9
O=[N+]([O-])c1ccc(N2CCN(CCO)CC2)cc1Sc1nc2ccccc2[nH]1,53.3,·,·,63.8,·
CCOC(=O)N1CCN(c2c(NCc3ccc(Cl)cc3)c(=O)c2=O)CC1,13.7,51.9,41.1,15.9,52.3
O=C(COc1nc2ccccc2nc1N1CCOCC1)N1CCc2ccccc21,37.1,75.7,35.6*,53.5,39.7*
CCCCN(C)C/C(O)=C(\C#N)c1nc(-c2ccccc2)cs1,102.0,82.5,38.7*,91.9,96.0
Cc1ccc(C(=O)CC2(O)C(=O)N(Cc3ccccc3Cl)c3ccccc32)o1 (configuration not stated),22.9,81.9,18.5*,14.4,89.1
Cn1c(SCC(=O)Nc2ccc(NC(=O)c3cccs3)cc2)nnc1-c1ccncc1,92.6,98.2,98.2,88.5,94.9
Cn1cc(/C=N/n2cnc3sc4c(c3c2=O)CCCC4)c2ccccc21,62.6,77.8,26.5*,54.8,89.5
CCOC(=O)C(C)(C)N(Cc1ccc(C)cc1)S(=O)(=O)c1ccc(Cl)c([N+](=O)[O-])c1,0.9*,·,·,0.8*,·
CN(c1ccccc1)c1ccc(/C=N/N2CCOCC2)cc1,80.4,·,·,93.4,·
CCn1cc(C(=O)OCC(=O)c2cc(C)n(-c3ccc(OC(F)F)cc3)c2C)c(=O)c2ccc(C)nc21,85.2,·,·,81.3,·
Cc1ccc(C(=O)Nc2ccccc2C(=O)N2CCOCC2)cc1[N+](=O)[O-],96.5,·,·,95.4,·
COc1cc(C(c2nnnn2C(C)(C)C)N2CCN(c3nc4ccccc4s3)CC2)ccc1O (configuration not stated),69.6,96.3,9.0*,73.4,84.4
Cc1ccc(NC(=O)CSc2nnc(C(F)(F)F)n2C)cc1[N+](=O)[O-],107.3,·,·,104.4,·
Cc1ccc(C)c(N2CCN(C(=O)CCCOc3cc(=O)n(C)c4ccccc34)CC2)c1,29.0,64.8,2.8*,26.2,95.3
COc1cccc(-c2cc3nc(-c4ccccc4)cc(N4CCC5(CC4)OCCO5)n3n2)c1,46.5,70.4,68.2,33.1,99.3
COc1ccc(NC(=O)c2cc(CN3C(=O)c4ccccc4C3=O)ccc2OC)cn1,93.7,62.4,16.8*,85.7,·
N=C(N)c1ccc(OCCCCCOc2ccc(C(=N)N)cc2)cc1,36.5,·,·,32.5,·
O=C(NCC(c1cccs1)N1CCOCC1)c1ccccc1NS(=O)(=O)c1cc([N+](=O)[O-])ccc1Cl (configuration not stated),63.4,·,·,62.5,·
Cn1nc([N+](=O)[O-])nc1Sc1nnc(-c2ccccc2)o1,3.4*,62.3,2.6*,2.6*,66.6
CCCc1cc2c(OC(=O)CC)c(-c3ccc(C(=O)OCC)o3)c(=O)oc2cc1OC,92.4,·,·,92.2,·
O=C(NCc1cccnc1)c1ccc(COc2ccc3c(c2)CCC3)o1,74.8,81.0,6.4*,64.5,95.1
